# What was measured:
# Format in all cases: functional
# CCRF-CEM = experiment: Growth inhibition of human CCRF-CEM cells after 48 hrs by sulforhodamine B assay
# In short: (§1)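 NCI 60-human-tumor-cell-line panel, with compounds tested over a 5-log dose range. Values are taken from dose-response curves as log10 molar concentrations: GI50 is 50% net growth inhibition, TGI is total growth inhibition, and LC50 is 50% net cell death.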
# HL-60(TB) = experiment: Growth inhibition of human HL-60(TB) cells after 48 hrs by sulforhodamine B assay; details: HL-60, 48 h
# In short: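 Tested only on compounds active in a three-line prescreen, in the NCI 60-human-tumour-cell-line panel over a 5-log dose range. Values come from dose–response curves as log10 molar GI50, the concentration inhibiting 50% net cell growth. Log10 TGI (total growth inhibition) and log10 LC50 (50% net cell death) were derived too. Mean graph midpoints include insensitive lines at the highest concentration tested.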
# K562 = experiment: Growth inhibition of human K562 cells after 48 hrs by sulforhodamine B assay; details: K562, 48 h; in short: as §1
# HOP-62 = experiment: Growth inhibition of human HOP62 cells after 48 hrs by sulforhodamine B assay; details: HOP-62, 48 h; in short: as §1
# NCI-H226 = experiment: Growth inhibition of human NCI-H226 cells after 48 hrs by sulforhodamine B assay; details: NCI-H226, 48 h; in short: as §1
# NCI-H460 = experiment: Growth inhibition of human NCI-H460 cells after 48 hrs by sulforhodamine B assay; details: NCI-H460, 48 h; in short: as §1
# NCI-H522 = experiment: Growth inhibition of human NCI-H522 cells after 48 hrs by sulforhodamine B assay; details: NCI-H522, 48 h; in short: as §1
# KM12 = experiment: Growth inhibition of human KM12 cells after 48 hrs by sulforhodamine B assay; details: KM12, 48 h; in short: as §1
# SF-539 = experiment: Growth inhibition of human SF539 cells after 48 hrs by sulforhodamine B assay; details: SF-539, 48 h; in short: as §1
# Malme-3M = experiment: Growth inhibition of human MALME-3M cells after 48 hrs by sulforhodamine B assay; in short: as §1
# M14 = experiment: Growth inhibition of human M14 cells after 48 hrs by sulforhodamine B assay; details: M14, 48 h; in short: as §1
# UACC-62 = experiment: Growth inhibition of human UACC62 cells after 48 hrs by sulforhodamine B assay; details: UACC-62, 48 h
# In short: (§2)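 Run in the NCI 60-human-tumour-cell-line panel, tested over a 5-log dose range. Dose–response curves gave three values per cell line, each as a log10 molar concentration: GI50 (50% inhibition of net cell growth), TGI (total inhibition of net growth) and LC50 (50% net cell death). The mean graph midpoint is the arithmetic mean over all lines, with insensitive lines entered at the highest concentration tested.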
# OVCAR-3 = experiment: Growth inhibition of human OVCAR-3 cells after 48 hrs by sulforhodamine B assay; details: OVCAR-3, 48 h; in short: as §1
# OVCAR-4 = experiment: Growth inhibition of human OVCAR4 cells after 48 hrs by sulforhodamine B assay; details: OVCAR-4, 48 h; in short: as §1
# SK-OV-3 = experiment: Growth inhibition of human SKOV3 cells after 48 hrs by sulforhodamine B assay; details: SK-OV-3, 48 h; in short: as §1
# 786-0 = experiment: Growth inhibition of human 786-0 cells after 48 hrs by sulforhodamine B assay; details: 786-0, 48 h; in short: as §1
# A498 = experiment: Growth inhibition of human A498 cells after 48 hrs by sulforhodamine B assay; details: A498, 48 h; in short: as §1
# CAKI-1 = experiment: Growth inhibition of human Caki1 cells after 48 hrs by sulforhodamine B assay; details: CAKI-1, 48 h; in short: as §1
# SN12C = experiment: Growth inhibition of human SN12C cells after 48 hrs by sulforhodamine B assay; in short: as §2
# TK-10 = experiment: Growth inhibition of human TK10 cells after 48 hrs by sulforhodamine B assay; details: TK-10, 48 h; in short: as §2
# UO-31 = experiment: Growth inhibition of human UO31 cells after 48 hrs by sulforhodamine B assay; details: UO-31, 48 h; in short: as §2
# NCI/ADR-RES = experiment: Growth inhibition of human NCI/ADR-RES cells after 48 hrs by sulforhodamine B assay; in short: as §1
# MDA-MB-231 = experiment: Growth inhibition of human MDA-MB-231 cells after 48 hrs by sulforhodamine B assay; details: MDA-MB-231, 48 h; in short: as §1
# T47D = experiment: Growth inhibition of human T47D cells after 48 hrs by sulforhodamine B assay; in short: as §2
# [1] = read-out: pLC50 (the source's name) (converted)
compound,measurement,setting,value
Nc1cc(N)c2nc(-c3ccccc3)c(Sc3ccc(Cl)c(Cl)c3)nc2c1,GI50,CCRF-CEM,2.51 µM
same,LC50,CCRF-CEM,> 100 µM
same,TGI,CCRF-CEM; read-out: pTGI (converted),> 100 µM
same,GI50,HL-60(TB),7.94 µM
same,LC50,HL-60(TB),> 100 µM
same,TGI,HL-60(TB); read-out: pTGI (converted),> 100 µM
same,GI50,K562,15.8 µM
same,LC50,K562,> 100 µM
same,TGI,K562; read-out: pTGI (converted),> 100 µM
same,GI50,HOP-62,12.3 µM
same,LC50,HOP-62,> 100 µM
same,TGI,HOP-62; read-out: pTGI (converted),77.6 µM
same,GI50,NCI-H226,3.02 µM
same,LC50,NCI-H226,> 100 µM
same,TGI,NCI-H226; read-out: pTGI (converted),9.12 µM
same,GI50,NCI-H460,10.5 µM
same,LC50 (50% net cell kill),NCI-H460,> 100 µM
same,TGI,NCI-H460; read-out: pTGI (converted),33.9 µM
same,GI50,NCI-H522,7.59 µM
same,LC50,NCI-H522,> 100 µM
same,TGI,NCI-H522; read-out: pTGI (converted),33.9 µM
same,GI50,KM12,11.2 µM
same,LC50 (50% net cell kill),KM12,> 100 µM
same,TGI,KM12; read-out: pTGI (converted),> 100 µM
same,GI50,SF-539,14.5 µM
same,LC50,SF-539,> 100 µM
same,TGI,SF-539; read-out: pTGI (converted),41.7 µM
same,GI50,Malme-3M,19.5 µM
same,CC50,Malme-3M; [1],> 100 µM
same,TGI,Malme-3M; read-out: pTGI (converted),50.1 µM
same,GI50,M14,32.4 µM
same,CC50,M14; [1],> 100 µM
same,TGI,M14; read-out: pTGI (converted),> 100 µM
same,GI50,UACC-62,6.76 µM
same,CC50,UACC-62; [1],> 100 µM
same,TGI,UACC-62; read-out: pTGI (converted),42.7 µM
same,GI50,OVCAR-3,11.7 µM
same,CC50,OVCAR-3; [1],> 100 µM
same,TGI,OVCAR-3; read-out: pTGI (converted),46.8 µM
same,GI50,OVCAR-4,20 µM
same,CC50,OVCAR-4; [1],> 100 µM
same,TGI,OVCAR-4; read-out: pTGI (converted),> 100 µM
same,GI50,SK-OV-3,14.8 µM
same,CC50,SK-OV-3; [1],> 100 µM
same,TGI,SK-OV-3; read-out: pTGI (converted),39.8 µM
same,GI50,786-0,23.4 µM
same,CC50,786-0; [1],> 100 µM
same,TGI,786-0; read-out: pTGI (converted),61.7 µM
same,GI50,A498,17 µM
same,CC50,A498; [1],57.5 µM
same,TGI,A498; read-out: pTGI (converted),30.9 µM
same,GI50,CAKI-1,15.1 µM
same,CC50,CAKI-1; [1],89.1 µM
same,TGI,CAKI-1; read-out: pTGI (converted),37.2 µM
same,GI50,SN12C,7.59 µM
same,CC50,SN12C; [1],64.6 µM
same,TGI,SN12C; read-out: pTGI (converted),23.4 µM
same,GI50,TK-10,5.89 µM
same,CC50,TK-10; [1],53.7 µM
same,TGI,TK-10; read-out: pTGI (converted),20 µM
same,GI50,UO-31,3.8 µM
same,CC50,UO-31; [1],> 100 µM
same,TGI,UO-31; read-out: pTGI (converted),> 100 µM
same,GI50,NCI/ADR-RES,19.1 µM
same,CC50,NCI/ADR-RES; [1],> 100 µM
same,TGI,NCI/ADR-RES; read-out: pTGI (converted),60.3 µM
same,GI50,MDA-MB-231,16.6 µM
same,CC50,MDA-MB-231; [1],> 100 µM
same,TGI,MDA-MB-231; read-out: pTGI (converted),53.7 µM
same,GI50,T47D,13.2 µM
same,CC50,T47D; [1],> 100 µM
same,TGI,T47D; read-out: pTGI (converted),> 100 µM

# From ChEMBL document CHEMBL1137710, “Synthesis and in vitro antitumor activity of new quinoxaline derivatives” (2009)
